Source: PubChem
Shown are actives, neighbours in structure and some others; about 4.3% of the full set was active somewhere.
ALR H2O2 inh – inhibitors of human ALR sulfhydryl oxidase, primary screen, biochemical, H2O2 detection, HRP-luminol luminescence, single point; inhibition, % (concentration not given with the values); 290,000 compounds, 3.8% hits; purified ALR, DTT oxidation;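 active means mean replicate inhibition above about 79%, with every replicate also reaching it, limit read from the data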
SUMO HTRF inh – inhibitors of in vitro SUMOylation cascade, primary screen, biochemical, HTRF, uHTS. HTRF SUMOylation assay, SAE1/SAE2 + UBC9. inhibition, % at 35 µM. 290,000 compounds, 0.36% hits. AID 2006, 2009; in the data active means inhibition above about 50%, passing the limit was not always enough
PREPL inh – PREPL enzyme inhibitors, primary screen, biochemical, fluorescence polarization; AID 2751, 2010; recombinant PREPL, fluorescence polarization activity-based probe; inhibition, % at 5.96 µM; Prolyl endopeptidase-like (Homo sapiens), Q4J6C6; 320,000 compounds, 0.68% hits; in the data active means inhibition above about 43%
RBBP9 inh – human RBBP9 inhibitors, primary screen, biochemical, fluorescence polarization, FP-Rh probe, HTS; recombinant RBBP9; 220,000 compounds, 0.2% hits; Serine hydrolase RBBP9 (Homo sapiens), O75884; inhibition, % at 7.94 µM;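 active means inhibition above the campaign mean of all tested compounds plus 3 SD, cut at about 14% in these data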
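System: RBBP9 protein / Buffer or medium: Tris/NaCl buffer pH 8.0 with 0.1% Pluronic / Probe or stimulus: Serine-hydrolase probe FP-Rh, 375 nM pre-mixing / Dosing: 7.94 µM single dose, 0.794% DMSO / Times: enzyme-compound preincubation 30 min, then probe labeling 45 min, 25 °C / Technique: fluorescence polarization (mP), excitation 525 nm, emission 598 nm / Replication: singlicate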
Rin1 Abl inh – inhibitors of Rin1-Abl protein binding, primary screen, biochemical, TR-FRET | Tyrosine-protein kinase ABL1 (Homo sapiens) + Ras and Rab interactor 1 (Homo sapiens), … | inhibition, % at 7.35 µM | 360,000 compounds, 0.4% hits; in the data active means inhibition above about 5%, passing the limit was not always enough
UBC13 polyUb – UBC13 polyubiquitin chain formation inhibitors, primary screen, biochemical, TR-FRET, uHTS; Ubiquitin-conjugating enzyme E2 N (Homo sapiens), P61088; inhibition, % at 20 µM; 330,000 compounds, 0.47% hits; in the data active means inhibition above about 45%, passing the limit was not always enough
Rin1-Abl confirm – Rin1-Abl binding inhibitor retest, confirmation, biochemical, TR-FRET; AID 602124, 2011; shares compounds with Rin1 Abl inh; inhibition, % at 7.35 µM; purified proteins; 1,300 compounds, 49% hits
GFP quench – GFP fluorescence inhibitors and quenchers, artefact control for Rin1-Abl interaction inhibitor project, biochemical. inhibition, % at 6.75 µM. inhibitors/quenchers counterscreen. shares compounds with Rin1 Abl inh. 1,300 compounds, 8.5% hits;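 further: ABL1-eGFP fusion protein alone without its partner RIN1-SBP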
GFP quench DR – GFP fluorescence inhibitors and quenchers, dose response, artefact control for Rin1-Abl interaction inhibitor project, biochemical. shares compounds with Rin1 Abl inh. GFP fluorescence interference/quenching counterscreen. IC50, µM. 230 tested, under 10 active. AID 602182, 2012; call rule not given here;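 further: ABL1-eGFP fusion protein alone without its RIN1 binding partner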
Of the large screens only hits and unclear results are named; the others gave an inactive call (follow-up assays come after a bar, where shown). Unless noted, no stated cut-off is given here; in the data, active means inhibition above about 6.5%; inactive means the rest.

O=C1NN(c2ccccc2)C(=O)/C1=C/c1ccc(Sc2ccc(Cl)cc2)o1	none
O=C(NC(NC(=S)Nc1ccccc1C(=O)O)C(Cl)(Cl)Cl)c1ccco1 (centres undefined)	Rin1 Abl inh 7.0 (no result: ALR H2O2 inh) | Rin1-Abl confirm inactive | GFP quench inactive
COc1cccc(S(=O)(=O)NC2CCN(C#N)C2)c1 (centres undefined)	none (no result: SUMO HTRF inh, RBBP9 inh)
Nc1nc(N2CCN(C(=O)c3ccco3)CC2)nc2ccccc12	Rin1 Abl inh 8.7 (no result: ALR H2O2 inh) | Rin1-Abl confirm inactive | GFP quench inactive
CCOC(=O)CCCCCC(=O)Nc1ccc2c(c1)C(=O)N([C@@H](C)CO)C[C@@H](C)[C@H](CN(C)C(=O)c1ccncc1)OCCCC[C@H](C)O2	none (no result: ALR H2O2 inh, SUMO HTRF inh, PREPL inh, RBBP9 inh, UBC13 polyUb)
CCOC(=O)CCCCCC(=O)Nc1ccc2c(c1)C(=O)N([C@@H](C)CO)C[C@@H](C)[C@H](CN(C)C(=O)Nc1ccccc1)OCCCC[C@H](C)O2	Rin1 Abl inh 16.1 (no result: ALR H2O2 inh, SUMO HTRF inh, PREPL inh, RBBP9 inh, UBC13 polyUb) | Rin1-Abl confirm 18.4 | GFP quench inactive | GFP quench DR inactive
OCCNc1nc(-c2ccccc2)c2cc(Cl)ccc2n1	none
CNc1ccc(-c2cccc(CO)c2)cn1	none (no result: ALR H2O2 inh, SUMO HTRF inh, PREPL inh, RBBP9 inh, UBC13 polyUb)
COc1cc2nc(Nc3ccc(F)cc3)nc(N)c2cc1OC	Rin1 Abl inh 14.3 (no result: RBBP9 inh) | Rin1-Abl confirm 15.7 | GFP quench inactive
Cc1ccnc(NC(c2ccccc2O)c2oc(CO)cc(=O)c2O)c1 (centres undefined)	ALR H2O2 inh 98.0, Rin1 Abl inh 27.2 | Rin1-Abl confirm 9.8 | GFP quench inactive
CC(=O)Nc1sc(N/N=C\c2cccc(Cl)c2)nc1-c1cccs1	none
CC1C=CCC2C(=O)N(c3cccc(C(=O)NCc4ccccc4)c3)C(=O)C12 (centres undefined)	Rin1 Abl inh 7.8 (no result: RBBP9 inh) | Rin1-Abl confirm inactive | GFP quench inactive
Cc1cc(C)c(CN2CCN(CCCn3ccc(NC(=O)OCc4ccccc4)nc3=O)CC2)c(C)c1	Rin1 Abl inh 7.9 (no result: ALR H2O2 inh, SUMO HTRF inh, PREPL inh, RBBP9 inh, UBC13 polyUb) | Rin1-Abl confirm 8.0 | GFP quench inactive
O=C(Nc1ccn(CCCN2CCC(N3CCOCC3)CC2)c(=O)n1)OCc1ccccc1	Rin1 Abl inh 10.7 (no result: ALR H2O2 inh, SUMO HTRF inh, PREPL inh, RBBP9 inh, UBC13 polyUb) | Rin1-Abl confirm 6.9 | GFP quench inactive
Cc1cc(-c2n[nH]c(=S)n2/N=C/c2ccc(C)s2)n[nH]1	none
O=C(CC1C(=O)NCCN1Cc1c(F)cccc1Cl)NCCCOc1cccnc1 (centres undefined)	Rin1 Abl inh 14.3 (no result: RBBP9 inh) | Rin1-Abl confirm 11.8 | GFP quench inactive
COc1cc2c(cc1OC)C(c1cccs1)N(C(=S)NC(C)C)CC2 (centres undefined)	none
O=C(CSc1nc(O)c(-c2ccccc2)c(=O)[nH]1)N1CCOCC1	none
COCC(=O)N(C)C[C@@H]1Oc2ncc(Br)cc2C(=O)N([C@@H](C)CO)C[C@H]1C	none (no result: ALR H2O2 inh, SUMO HTRF inh, PREPL inh, RBBP9 inh, UBC13 polyUb)
CC(C(=O)NCCC1=CCCCC1)c1ccc([N+](=O)[O-])cc1 (centres undefined)	none
O=C(CCN1C(=O)[C@@H]2Cc3ccccc3CN2C1=O)NCc1ccc(Cl)cc1	Rin1 Abl inh 29.1 (no result: RBBP9 inh) | Rin1-Abl confirm inactive | GFP quench inactive
CCOC(=O)CCCCCC(=O)Nc1ccc2c(c1)C(=O)N([C@H](C)CO)C[C@H](C)[C@@H](CN(C)C(=O)Nc1ccccc1)OCCCC[C@@H](C)O2	Rin1 Abl inh 15.6 (no result: ALR H2O2 inh, SUMO HTRF inh, PREPL inh, RBBP9 inh, UBC13 polyUb) | Rin1-Abl confirm 22.3 | GFP quench inactive | GFP quench DR inactive
CCCCn1c(SCC2CCCO2)nc2cc(S(N)(=O)=O)ccc21 (centres undefined)	Rin1 Abl inh 5.9 | Rin1-Abl confirm inactive | GFP quench inactive
O=C(O)CC(C(=O)O)c1ccc(OCCCCOc2ccc(C(CC(=O)O)C(=O)O)cc2)cc1 (centres undefined)	none (no result: RBBP9 inh)
O=C(CSc1nc2ccccc2s1)NC1CCCc2ccccc21 (centres undefined)	Rin1 Abl inh 7.5 (no result: ALR H2O2 inh) | Rin1-Abl confirm inactive | GFP quench inactive
Cc1cc(=O)n(-c2ccccc2)n1C	none (no result: ALR H2O2 inh, SUMO HTRF inh, RBBP9 inh)
Cc1ccc(-n2c(SCC(=O)NCc3ccco3)nnc2-c2cccnc2)c(C)c1	Rin1 Abl inh 11.6 (no result: SUMO HTRF inh) | Rin1-Abl confirm 9.7 | GFP quench inactive
O=C(c1ccc(Cl)c(Cl)c1)N1CCC(=O)N(C(COCc2ccccc2)Cc2ccccc2)CC1 (centres undefined)	Rin1 Abl inh 9.5 | Rin1-Abl confirm 14.6 | GFP quench inactive
COc1ccc(OC)c(S(=O)(=O)Nc2ccc(O)c3ccccc23)c1	none
O=C(O)Cc1c(C(=O)O)[nH]c2ccc(C(=O)O)cc12	none (no result: ALR H2O2 inh)
COc1ccc(C(=O)CSc2n[nH]c(-c3ccco3)n2)cc1	none
CC(=O)Oc1ccc(N(C(C)=O)S(=O)(=O)c2ccc(C)cc2)c2ccccc12	none (no result: SUMO HTRF inh, RBBP9 inh)
Cc1ccc(C(=O)N2CC(C)CC(C)C2)cc1NC1=NC2CS(=O)(=O)CC2S1 (centres undefined)	Rin1 Abl inh 22.4 (no result: RBBP9 inh) | Rin1-Abl confirm 26.4 | GFP quench inactive | GFP quench DR inactive
COC1c2ccccc2C(=O)N1CCc1ccc(Cl)cc1 (centres undefined)	none (no result: RBBP9 inh)
COc1ccc(-c2ccnc3c(C(=O)O)cnn23)cc1	Rin1 Abl inh 9.6 | Rin1-Abl confirm inactive | GFP quench inactive
O=C(Nc1nnc(Cc2ccc(Cl)cc2)s1)c1ccco1	Rin1 Abl inh 7.4 | Rin1-Abl confirm inactive | GFP quench inactive
COCCN(CCOC)C(=O)CSc1ccc(S(=O)(=O)N2CCN(C)CC2)cn1	Rin1 Abl inh 12.0 (no result: ALR H2O2 inh, SUMO HTRF inh, RBBP9 inh) | Rin1-Abl confirm 25.5 | GFP quench inactive | GFP quench DR inactive
O=c1oc(-c2ccc([N+](=O)[O-])cc2)nc2ccc(O)cc12	Rin1 Abl inh 16.9 | Rin1-Abl confirm inactive | GFP quench inactive
O=c1cc(-c2ccc(OCc3ccccc3)cc2)oc2cc(OCc3ccccc3)cc(OCc3ccccc3)c12	none (no result: ALR H2O2 inh, SUMO HTRF inh, PREPL inh, RBBP9 inh, UBC13 polyUb)
Cc1ccc(C)c(NC(=O)C2C3C=CC(O3)C2C(=O)O)c1 (centres undefined)	Rin1 Abl inh 7.6 (no result: PREPL inh, RBBP9 inh) | Rin1-Abl confirm inactive | GFP quench inactive
